In paper PMC12667952 (bioRxiv, 2025):
Changes are numbered by the printed parent chain. pIC50: −log10 of the molar value. Where two headings read alike, the source gives them in different places.

Legend:
[1] = cited from earlier work
GlyT2 = details: read-out: IC50 for GlyT2; cited from earlier work
hGlyT2^WT [2] = target: T1, hGlyT2^WT (Homo sapiens, UniProt Q9Y345); assay: Reversibility; type: cell-based
T1 sequence (Q9Y345 1-797): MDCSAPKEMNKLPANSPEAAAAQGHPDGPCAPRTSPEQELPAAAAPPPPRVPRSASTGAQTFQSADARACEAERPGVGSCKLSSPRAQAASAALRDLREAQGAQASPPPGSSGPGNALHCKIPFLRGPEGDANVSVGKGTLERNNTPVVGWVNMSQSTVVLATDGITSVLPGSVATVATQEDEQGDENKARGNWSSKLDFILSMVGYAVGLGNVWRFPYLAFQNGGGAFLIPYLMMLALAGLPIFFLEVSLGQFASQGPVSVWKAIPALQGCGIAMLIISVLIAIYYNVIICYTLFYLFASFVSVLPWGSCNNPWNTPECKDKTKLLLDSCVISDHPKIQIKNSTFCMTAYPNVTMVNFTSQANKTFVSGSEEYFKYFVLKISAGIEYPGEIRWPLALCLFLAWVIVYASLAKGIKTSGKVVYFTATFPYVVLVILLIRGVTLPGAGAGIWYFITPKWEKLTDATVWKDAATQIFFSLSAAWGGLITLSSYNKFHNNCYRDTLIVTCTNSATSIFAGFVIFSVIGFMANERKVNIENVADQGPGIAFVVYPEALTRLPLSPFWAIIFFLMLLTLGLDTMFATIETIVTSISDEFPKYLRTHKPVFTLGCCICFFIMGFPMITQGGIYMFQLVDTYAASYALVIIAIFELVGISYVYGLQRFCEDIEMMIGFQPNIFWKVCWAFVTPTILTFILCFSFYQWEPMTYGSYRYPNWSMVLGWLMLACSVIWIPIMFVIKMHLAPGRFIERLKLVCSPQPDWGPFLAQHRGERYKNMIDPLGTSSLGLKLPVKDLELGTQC
In short: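 Xenopus oocytes injected with 20 ng hGlyT2 WT cRNA and held 3–6 days at 18 °C. Glycine currents recorded by two-electrode voltage clamp at −60 mV. Test compound applied at a single concentration (10 μM maximum), then washed out. Recovery of 30 µM glycine-evoked currents followed to 30 min, normalised to pre-inhibitor current. n ≥ 5 from at least two frogs.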

hGlyT2^WT [3] = target: T1, hGlyT2^WT; type: cell-based
hGlyT2^WT [4] = target: T1, hGlyT2^WT; assay: Sodium dependence of inhibition of glycine transport currents; type: cell-based; details: IC50 at 100 mM Na+, 100 mM Na+, 300 μM glycine
hGlyT2^W215F [5] = target: T2, hGlyT2^W215F (Homo sapiens, UniProt Q9Y345, W215F); type: cell-based
T2 sequence (Q9Y345 1-797 W215F): T1 sequence (Q9Y345 1-797) with W215F

hGlyT2^D633E [6] = target: T3, hGlyT2^D633E (Homo sapiens, UniProt Q9Y345, D633E); type: cell-based
T3 sequence (Q9Y345 1-797 D633E): T1 sequence (Q9Y345 1-797) with D633E

mice [7] = details: 50 mg/kg; cited from earlier work
hGlyT2^W215F [8] = target: T2, hGlyT2^W215F; assay: Reversibility; type: cell-based
hGlyT2^D633E [9] = target: T3, hGlyT2^D633E; assay: Reversibility; type: cell-based
mice [10] = details: 50 mg/kg; cited from earlier work; remark: listed apart in the source
CCI mice = assay: Cold allodynia; type: in vivo, mouse; details: control compound gabapentin 100 mg/kg, by 2-hour time point
In short: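 CCI mice tested 14 days after surgery. […] Acetone-evoked cold allodynia scored before surgery, at t = 0 before dosing, and at 0.5, 1, 1.5, 2, 4 and 6 h. Expressed as % of maximal possible responses. Two-way ANOVA with Dunnett's test versus vehicle.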

C57BL/6J mice = assay: Conditioned place preference; type: in vivo, mouse; details: 10 mg/kg, i.p., positive control

CCCCCCCC/C=C\CCCCCCCC(=O)N[C@H](CCCCN)C(=O)O [oleoyl-D-lysine]
Effects on inflammatory and acute nociceptive pain thresholds [1]: no effects

CCCCOc1c(OC)cc(C(=O)NCC2(N(C)C)CCOCC2)cc1OC [opiranserin]
pIC50 (GlyT2): 6.07

COc1cc(C(=O)NCC2(N(C)C)CCCC2)cc(OC)c1OCc1ccccc1 [ORG25543, 4-(benzyloxy)-N-{[1-(dimethylamino)cyclopentyl]methyl}-3,5-dimethoxybenzamide, reference compound]
Glycine currents restored, of pre-inhibitor levels (hGlyT2^WT [2]; after 30 minutes washout): 12.5% | Reversibility of inhibition (recovery of glycine-induced currents) (hGlyT2^WT [2]; washout, hGlyT2^WT): minimal restoration of glycine-induced currents 30-minutes post-ORG25543 | Effects on inflammatory and acute nociceptive pain thresholds [1]: no effects | pIC50 (hGlyT2^WT [3]): 7.94 | pIC50 (hGlyT2^WT [4]): 7.75 | Decrease in potency of inhibition, W215F versus WT (hGlyT2^W215F [5]): ~three-fold | Reduction in potency of inhibition, D633E versus WT (hGlyT2^D633E [6]): ~ 14 fold | Side effects coinciding with analgesic dose (mice [7]): near-complete loss of rotarod performance, seizures and in one case, lethality | Washout of inhibitor from hGlyT2^W215F (hGlyT2^W215F [8]): significantly increased the rate of ORG25543 washout | Washout of inhibitor from hGlyT2^D633E (hGlyT2^D633E [9]): recovery from ORG25543 within five minutes | Mechanical allodynia (mice [10]): reversed mechanical allodynia

NCC1(CC(=O)O)CCCCC1 [Gabapentin, reference compound]
Peak reduction of response rate to acetone stimulus (CCI mice): 75%

CN1CC[C@]23c4c5ccc(O)c4O[C@H]2[C@@H](O)C=C[C@H]3[C@H]1C5 [morphine, reference compound]
Preference for the paired chamber (C57BL/6J mice): significant increase in preference for the paired chamber
